Assay results taken from ChEMBL document CHEMBL4138082 (Eur J Med Chem, 2017).
The source made the active and inactive calls. The rule behind the calls is not given here.

Assays:
HepG2 [1] = assay: Cell cycle arrest in human HepG2 cells assessed as G1 phase accumulation at 0.0625 uM after 48 hrs by propidium iodide staining based flow cytometry (reference value: 32.74%); format: functional
Outline: (§1)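 HepG-2 cells were plated and grown 24 h at 37 °C, then treated 48 h at 0, 0.0625, 0.125 or 0.25 µM, with 0.1% DMSO as control. Cells were fixed overnight in 70% ethanol at 4 °C, treated with RNase A and stained with propidium iodide. DNA content was measured by flow cytometry to give cell-cycle phase distribution.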

HepG2 [2] = assay: Antiproliferative activity against human HepG2 cells after 72 hrs by MTT assay; format: functional, cell-based; details: HepG2, 72 h
Outline: (§2)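 MTT assay. Cells were seeded and grown 24 h at 37 °C in 5% CO2, then exposed to compound or left untreated for 72 h. MTT (5 mg/mL stock) was added for 4 h and the formazan dissolved in DMSO. OD was read at 570 nm. IC50 is the concentration giving 50% growth inhibition, reported as mean ± SD of three independent experiments. Vehicle reference was 0.1% DMSO.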

L02 = assay: Cytotoxicity against human L02 cells assessed as reduction in cell viability after 72 hrs by MTT assay; format: cell-based; details: L02, 72 h; outline: as §2
[3] = Selectivity index, ratio of IC50 for human L02 cells to IC50 for human HepG2 cells; format: toxicity; details: L02 cells and HepG2 cells, read-out: Ratio IC50
Outline: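 MTT assay: cells grown 24 h at 37 °C, 5% CO2, then exposed 72 h; MTT (5 mg/mL) added for 4 h, formazan dissolved in DMSO, OD read at 570 nm. Vehicle 0.1% DMSO. Three independent experiments.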

[4] = Drug metabolism in human L02 cells assessed as NO release by measuring nitrite formation at 100 uM after 1 hr by Griess assay; format: ADME, cell-based; details: l02, 1 h
Outline: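 HepG-2 or L-02 cells were exposed to 100 µM of each compound for 60 min and then harvested. Lysates were mixed with Griess reagent for 10 min at 37 °C and absorbance was read at 550 nm. NO release is expressed as nitrite, reported as mean ± SD of three independent experiments.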

HepG2 [5] = assay: Cell cycle arrest in human HepG2 cells assessed as S phase accumulation at 0.0625 uM after 48 hrs by propidium iodide staining based flow cytometry (reference value: 43.88%); format: functional; outline: as §1
HepG2 [6] = assay: Cell cycle arrest in human HepG2 cells assessed as G1 phase accumulation at 0.125 uM after 48 hrs by propidium iodide staining based flow cytometry (reference value: 32.74%); format: functional; outline: as §1
HepG2 [7] = assay: Cell cycle arrest in human HepG2 cells assessed as S phase accumulation at 0.125 uM after 48 hrs by propidium iodide staining based flow cytometry (reference value: 43.88%); format: functional; outline: as §1
HepG2 [8] = assay: Cell cycle arrest in human HepG2 cells assessed as G2 phase accumulation at 0.125 uM after 48 hrs by propidium iodide staining based flow cytometry (reference value: 23.38%); format: functional; outline: as §1
HepG2 [9] = assay: Cell cycle arrest in human HepG2 cells assessed as S phase accumulation at 0.0625 uM after 48 hrs in presence of hemoglobin by propidium iodide staining based flow cytometry (reference value: 36.40%); format: functional
HepG2 [10] = assay: Cell cycle arrest in human HepG2 cells assessed as S phase accumulation at 0.125 uM after 48 hrs in presence of hemoglobin by propidium iodide staining based flow cytometry (reference value: 36.40%); format: functional
HepG2 [11] = assay: Cell cycle arrest in human HepG2 cells assessed as S phase accumulation at 0.25 uM after 48 hrs in presence of hemoglobin by propidium iodide staining based flow cytometry (reference value: 36.40%); format: functional
HepG2 [12] = assay: Cell cycle arrest in human HepG2 cells assessed as G2 phase accumulation at 0.25 uM after 48 hrs in presence of hemoglobin by propidium iodide staining based flow cytometry (reference value: 10.67%); format: functional
HepG2 [13] = assay: Induction of apoptosis in human HepG2 cells assessed as nuclear fragmentation at 0.0625 to 0.25 uM measured after 48 hrs by Hoechst 33258 staining based fluorescent microscopic analysis; format: functional, cell-based
HepG2 [14] = assay: Induction of apoptosis in human HepG2 cells assessed as early apoptotic cells at 0.0625 uM after 48 hrs by […] based flow cytometry (reference value: 3.18%); format: functional
HepG2 [15] = assay: Induction of apoptosis in human HepG2 cells assessed as late apoptotic cells at 0.125 uM after 48 hrs by […] (reference value: 3.36%); format: functional
HepG2 [16] = assay: Induction of apoptosis in human HepG2 cells assessed as late apoptotic cells at 0.25 uM after 48 hrs by […] based flow cytometry (reference value: 3.36%); format: functional
HepG2 [17] = assay: Induction of apoptosis in human HepG2 cells assessed as viable cells at 0.25 uM after 48 hrs by Annexin V-APC/7-AAD staining based flow cytometry (reference value: 91.07%); format: functional; details: HepG2, 48 h, read-out: Activity
HepG2 [18] = assay: Induction of apoptosis in human HepG2 cells assessed as early apoptotic cells at 0.0625 uM after 48 hrs in presence of hemoglobin by Annexin V-APC/7-AAD staining based flow cytometry (reference value: 3.18%); format: functional
HepG2 [19] = assay: Induction of apoptosis in human HepG2 cells assessed as late apoptotic cells at 0.125 uM after 48 hrs in presence of hemoglobin by Annexin V-APC/7-AAD staining based flow cytometry (reference value: 3.36%); format: functional
HepG2 [20] = assay: Induction of apoptosis in human HepG2 cells assessed as late apoptotic cells at 0.25 uM after 48 hrs in presence of hemoglobin by Annexin V-APC/7-AAD staining based flow cytometry (reference value: 3.36%); format: functional
HepG2 [21] = assay: Induction of apoptosis in human HepG2 cells assessed as cell population with mitochondrial membrane potential loss at 0.25 uM measured after 48 hrs by JC-1 staining based flow cytometry (reference value: 1.49%); format: functional
Outline: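 HepG-2 cells were exposed 48 h to 0.0625, 0.125 or 0.25 µM or to vehicle, then washed in PBS and stained with JC-1 in the dark. Red aggregate versus green monomer fluorescence was measured by flow cytometry to give the percentages of cells with healthy versus collapsed mitochondrial membrane potential.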

HepG2 [22] = assay: Induction of mitochondrial membrane potential loss in human HepG2 cells measured after 48 hrs by JC-1 staining based flow cytometry; format: functional, cell-based
Outline: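 After 48 h exposure to 0.0625, 0.125 or 0.25 mM (so in the source) or vehicle, HepG-2 cells washed in PBS and stained with JC-1 in the dark. Flow cytometry scored cells with healthy (red aggregate) versus collapsed (green monomer) mitochondrial membrane potential.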

HepG2 [23] = assay: Downregulation of Bcl-2 level in human HepG2 cells up to 0.25 uM after 48 hrs by Western blot method; format: functional, cell-based
Outline: (§3)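 HepG-2 cells were exposed 48 h to 0, 0.0625, 0.125 or 0.25 µM and lysed on ice for 20 min. Equal protein loads were run on 12% SDS-PAGE and transferred to PVDF. Membranes were probed overnight at 4 °C with primary antibodies, then with HRP-conjugated secondaries, and detected by ECL chemiluminescence.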

HepG2 [24] = assay: Downregulation of Bcl-xl level in human HepG2 cells up to 0.25 uM after 48 hrs by Western blot method; format: functional, cell-based; outline: as §3
HepG2 [25] = assay: Downregulation of pro-caspase 3 level in human HepG2 cells up to 0.25 uM after 48 hrs by Western blot method; format: functional, cell-based; outline: as §3

## C[C@H]1CCC/C=C/[C@@H]2C[C@H](OC(=O)CCCC(=O)OCCOc3no[n+]([O-])c3S(=O)(=O)c3ccccc3)C[C@H]2[C@H](OC(=O)CCCC(=O)OCCOc2no[n+]([O-])c2S(=O)(=O)c2ccccc2)/C=C/C(=O)O1
HepG2 [1]
  Activity: 32.84%
HepG2 [2]
  IC50: 0.18 µM
L02
  IC50: 6 µM
[3]
  selectivity ratio: 33
[4]
  Drug metabolism: 22.4 µM
HepG2 [5]
  Activity: 48.2%
HepG2 [6]
  Activity: 31.78%
HepG2 [7]
  Activity: 51.22%
HepG2 [8]
  Activity: 17%
HepG2 [9]
  Activity: 24.74%
HepG2 [10]
  Activity: 30.54%
HepG2 [11]
  Activity: 22.37%
HepG2 [12]
  Activity: 5.3%
HepG2 [13]
  Activity: Active
HepG2 [14]
  Activity: 3.1%
HepG2 [15]
  Activity: 21.42%
HepG2 [16]
  Activity: 40.21%
HepG2 [17]
  viability at 0.25 µM: 39.3%
HepG2 [18]
  Activity: 3.25%
HepG2 [19]
  Activity: 9.87%
HepG2 [20]
  Activity: 12.24%
HepG2 [21]
  Activity: 60.14%
HepG2 [22]
  Activity: Dose-dependent effect
HepG2 [23]
  Activity: Active
HepG2 [24]
  Activity: Active
HepG2 [25]
  Activity: Active
